Compound activity (PubChem)
APP 5'UTR act: activates APP 5'UTR luciferase reporter; SH-SY5Y APP 5'UTR luciferase reporter, luminescence; zero percent = DMSO vehicle wells; activation, % at 2 µM; 1% of 190,000 active;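 active = activation above a set limit, based on mean plus 3 SD of controls, cut at about 140% in these data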
STAT1 act-1: activators of IFN-gamma induced STAT1 signaling | 2.6% of 200,000 active | AID 932 | NIH 3T3 STAT1-luciferase reporter, luminescence; 100% = IFN-gamma alone, no compound | activation (% of control), % at 5.5 µM;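 active = activation above the screen-wide mean activation plus 3 SD, cut at about 130% in these data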
STAT1 blocker: STAT1 signaling inhibition; NIH 3T3 STAT1-luciferase reporter, IFN-gamma, luminescence; inhibition, % at 5.5 µM; 0.35% of 200,000 active; AID 920;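 active = inhibition above a set limit, the mean inhibition across all tested compounds plus 3 SD, cut at about 34% in these data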
STAT3 blocker: inhibitors of IL-6 induced STAT3 signaling; U3A cells, IL-6 STAT3-luciferase reporter, luminescence; host cell line lacks STAT1; inhibition, % at 5.5 µM; 0.89% of 190,000 active; AID 862;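 active = inhibition above the mean inhibition across all screened compounds plus 3 SD, cut at about 44% in these data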
STAT3 act-1: STAT3 signaling activation; U3A cells, IL-6 STAT3-luciferase reporter, luminescence; 100% = signal with IL-6 EC80 alone; activation (% of control), % at 5.6 µM; 0.91% of 190,000 active; AID 871;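 active = activation above the screen-wide mean of compound activation plus 3 SD, cut at about 130% in these data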
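Material: STAT1-lacking human U3A cells, STAT3 luciferase reporter | Benchmarks: IL-6-only wells as 100% reference | Probe or stimulus: IL-6 (33 ng/mL) | Timing: Compound 1 h, then IL-6 6 h at 37 °C | Detection: Luminescence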
NF-kB expr up: compounds increasing NF-kB expression in human neuronal cells; NF-kB reporter expression; stronger effect = higher value; fold change at 12.5 µM; 1.6% of 190,000 active; AID 1239; in the data active = fold change above about 3.3
STAT3 act-2: STAT3 activation, confirmation assay. shares compounds with STAT3 act-1. U3A STAT3-luciferase reporter, IL-6 potentiation, luminescence; U3A cells lack STAT1; 100 means same as IL-6 alone. potentiation (% of control), % at 5.7 µM. 64% of 1,200 active. AID 1267;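 active = percent activation of the STAT3 luciferase reporter above a set limit taken from the earlier primary screen, cut at about 130% in these data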
NFkB act STAT3ct: counter-screen for STAT3 activators: NF-kappaB activation. shares compounds with STAT3 act-1. human cells, NF-kappaB reporter activation. activation (% of control), % at 5.7 µM. 11% of 1,200 active. AID 1309; in the data active = activation above about 120%;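 also: reporter induced by TNF-alpha stimulation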
STAT1 act-2: activates STAT1, counter-screen to STAT3 activators; shares compounds with STAT3 act-1; NIH 3T3 STAT1-luciferase reporter, IFN-gamma, luminescence; activation (% of control), % at 5.7 µM; 13% of 1,200 active; AID 1318;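 active = activation above the solvent-only control well mean plus 3 SD, set per screening run, cut at about 120% in these data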
A number is an active result; i = inactive; nt = no result given. Shown are actives, neighbours in structure and some others; about 5.1% of the full set was active somewhere.

SMILES | APP 5'UTR act | STAT1 act-1 | STAT1 blocker | STAT3 blocker | STAT3 act-1 | NF-kB expr up | STAT3 act-2 | NFkB act STAT3ct | STAT1 act-2
Cc1nc(COC(=O)c2cc(O)c3ccccc3c2O)cs1 | i | i | i | i | 140.4 | i | i | i | i
CCOC(=O)N/N=C(\c1ccccc1)C(O)c1ccccc1 (stereo unspecified) | i | i | i | i | i | i | nt | nt | nt
CCNc1ccc(C(=O)OCC(=O)c2cc(C)n(Cc3ccc4c(c3)OCO4)c2C)cc1[N+](=O)[O-] | i | i | i | i | i | i | nt | nt | nt
O=C(O)/C=C/c1cnc2ccccc2n1 | i | i | i | i | i | i | nt | nt | nt
COc1ccc(COc2cc(-c3cccc(OC)c3)nc3ccc(NC(C)=O)cc23)cc1 | i | i | i | i | i | i | nt | nt | nt
O=C(OCc1ccccc1)c1ccc2c(c1)-c1ccccc1C2=O | i | i | i | i | i | i | nt | nt | nt
CCN(CC)CCCNC(=O)c1cc(-c2ccc(Cl)c(Cl)c2)on1 | i | i | i | i | i | i | nt | nt | nt
Cc1nnc(NC(=O)c2ccco2)s1 | i | i | i | i | i | i | nt | nt | nt
COC(=O)/C(=C/Nc1cccc2ccccc12)[N+](=O)[O-] | i | i | i | i | 173 | i | 135 | i | i
Cc1ccc(CN2CCN(Cc3cnc(N4CCOCC4)s3)CC2CCO)o1 (stereo unspecified) | i | i | i | i | i | i | nt | nt | nt
O=C(Nc1ccc(Oc2cccc3ccccc23)cc1)c1ccco1 | i | i | i | i | i | i | nt | nt | nt
c1ccc(-c2nc(CSc3nnc(-c4cccs4)o3)cs2)cc1 | i | i | i | i | 161 | i | 168 | i | 121
CN(CCOC(=O)CN1C(=O)c2ccccc2C1=O)C1=NS(=O)(=O)c2ccccc21 | i | i | i | i | i | i | nt | nt | nt
CCOc1cc(C=O)cc(Br)c1OCC(=O)NCCc1ccccc1 | i | i | i | i | i | i | nt | nt | nt
Cc1ccc(N)c2c1OCCC2=O | i | i | i | i | 137 | i | 137 | i | i
CS(=O)(=O)c1ccc(Sc2nc3ccccc3s2)c([N+](=O)[O-])c1 | i | i | i | i | 146.9 | i | i | i | i
COc1ccc(/C=C/C(=O)c2cc(F)ccc2OC(=O)c2ccccc2OC)cc1OC | i | i | i | i | 156 | i | i | 168 | i
Cc1ccc(Nc2nc(-c3sc(NC(=O)c4cccc(Cl)c4)nc3C)cs2)cc1 | i | i | i | i | 156.3 | i | i | i | i
COc1ccc(-c2cc(C(=O)c3c(N)n(C)c(=O)n(C)c3=O)c3ccccc3n2)cc1OC | i | i | i | i | i | i | nt | nt | nt
CCCN1C(=O)C2(SC(NC(C)=O)=NN2C(C)=O)c2cc(C)ccc21 (stereo unspecified) | i | i | i | i | i | i | nt | nt | nt
CCCC(=O)c1ccc(N2CCCCCC2)c(F)c1 | i | i | i | i | i | i | nt | nt | nt
C[n+]1c2n(c3ccccc31)N=C(c1ccc(Br)cc1)CS2 | i | i | i | i | 136 | i | i | i | i
O=C(N/N=C/c1cn(-c2ccccc2)nc1-c1cccnc1)c1cccnc1 | i | i | i | i | i | i | nt | nt | nt
Brc1ccc(-c2cn3c(n2)CCc2ccc4cccnc4c2-3)cc1 | i | i | i | i | 157 | i | 149 | i | i
CSc1ccc(CNc2ccccc2)cc1 | i | i | i | i | i | i | nt | nt | nt
SMILES | APP 5'UTR act | STAT1 act-1 | STAT1 blocker | STAT3 blocker | STAT3 act-1 | NF-kB expr up | STAT3 act-2 | NFkB act STAT3ct | STAT1 act-2
Cc1ccc(CC(=O)Nc2nc3c(s2)CCCC3)cc1 | i | i | i | i | 141 | 3.4 | 137 | i | i
Cc1cc(NS(=O)(=O)c2ccc(NC(=O)c3oc4ccccc4c3C)cc2)no1 | i | i | i | i | 145 | i | i | i | i
Cc1csc(NC(=O)c2ccccc2C(=O)O)n1 | i | i | i | i | i | i | nt | nt | nt
COc1ccc(S(=O)(=O)N2CCC(CN3C(=O)c4cccc5cccc(c45)C3=O)CC2)cc1 | i | i | i | i | 152 | i | 135 | i | 123
Cn1nc(-c2ccc(Cl)cc2)c2cc(C(=O)NCC3CCCO3)sc21 (stereo unspecified) | i | i | i | i | 167.1 | i | 146.7 | i | i
Cn1c(=O)c(-c2ccccc2)nc2ccccc21 | i | i | i | i | 141 | i | i | i | i
Cc1nn2c(-c3cccc(NC(=O)c4ccco4)c3)nnc2c2ccccc12 | i | i | i | i | i | i | nt | nt | nt
COc1ccc(-c2ccc(SCc3ccccn3)nn2)cc1OC | i | i | i | i | i | i | nt | nt | nt
COc1ccc(NC(=O)c2cn(-c3ccccc3)nc2-c2cc3ccccc3o2)cc1 | i | i | i | i | i | i | nt | nt | nt
Nc1nc(NCc2ccco2)nn1-c1ccccc1 | i | i | i | i | 147 | i | i | i | i
O=C1CCCN1c1ccc(S(=O)(=O)N2CCN(c3ccccc3)CC2)cc1 | i | i | i | i | i | i | nt | nt | nt
CCN(c1ccc(NC(=O)c2ccc(Cl)nc2)cc1)C(C)C | i | i | i | i | i | i | nt | nt | nt
CCc1cc(C(=O)N2CCCC(C(=O)c3cccc4ccccc34)C2)n(C)n1 (stereo unspecified) | i | i | i | i | i | nt | nt | nt | nt
Cc1ccc(C)c(/C=C(\C(=O)O)c2ccc(S(=O)(=O)N3CCCCC3)s2)c1 | i | i | i | i | i | i | nt | nt | nt
Cc1nn(-c2ccc(Cl)c(Cl)c2)c(=O)c2ccccc12 | i | i | i | i | 146 | i | 138 | 123 | 134
Cc1cnc(NC(=O)c2c(O)c3cccc4c3n(c2=O)CCC4)s1 | i | i | i | i | 165 | i | 149 | i | i
Cc1ccc2nc3c(nc2c1)-c1ccccc1C3=O | i | i | i | i | 174 | i | 159 | i | 129
NC(=O)NC(=O)COC(=O)c1cccc(NS(=O)(=O)/C=C/c2ccccc2)c1 | i | i | i | i | i | i | nt | nt | nt
CC(=O)Nc1cccc(C(=O)NC(C)c2ccc(S(N)(=O)=O)cc2)c1 (stereo unspecified) | i | i | i | i | 147.8 | i | i | i | i
CCCc1cc(C(=O)Nc2cc(OC)c(Cl)cc2OC)no1 | i | i | i | i | 166 | i | 162 | i | i
COc1cccc(NC(=O)CSc2nc3c([nH]c4ccccc43)c(=O)n2C)c1 | i | i | i | i | 138.9 | i | i | i | i
